Test results: ChEMBL document CHEMBL1124083, “Synthesis and biological properties of actinomycin D chromophoric analogues substituted at carbon 7 with aziridine and cyclopropyl functions” (J Med Chem, 1988)
≈ marks a conversion by molar mass, not a printed value. *1 amine or outer side, *2 acyl side, *3 side chain or, on linkers, in order; H or OH if unused. Where a SMILES comes first, the peptide text is derived from it. Bridges are numbered along the chain shown (N, C = ends). Roman numbers before positions name the chains, in order. [ ]: non-standard residue; d: D form. Actinocin(9to1) = Cc1c2oc3c(C)ccc(C(=O)[*:1])c3nc-2c(C(=O)[*:2])c(N)c1=O; NMeV = CN[C@H](C(=O)O)C(C)C; Sar = CNCC(=O)O

Tests used:
[1] = tested on: CCRF-CEM; test: In vitro antitumor activity against human leukemic lymphoblastic cells (CCRF-CEM); assay type: functional; conditions: read-out: ID50 (the source's name)
Method in brief: (§1)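 Cells grown in suspension culture and exposed to compound for 48 h. Compounds dissolved in Me₂SO-saline, with less than 1% Me₂SO in the final growth medium. ID50 is the concentration in ng/mL giving 50% growth inhibition. Values are the mean of three experiments; SD ranged from 8% to 10% of the mean.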

[2] = tested on: B16; test: In vitro antitumor activity against murine melanoma cells (B16 melanoma cells); assay type: functional; conditions: Mus musculus, read-out: ID50 (the source's name); method in brief: as §1
[3] = The delta Tm value is a measure of a stabilization of the DNA helical structure as consequence of compound binding; assay type: ADME
Method in brief: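 Calf-thymus DNA at 5.0 × 10⁻⁵ M with drug at 2.5 × 10⁻⁵ M in 0.01 M phosphate buffer (pH 7) containing 10⁻⁵ M EDTA. Thermal denaturation curves were recorded. ΔTm is the Tm of the DNA–drug complex minus the Tm of DNA alone.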

SMILES | IC50 [1] [µg/mL] | IC50 [2] [µg/mL] | Delta Tm [3] [C]
Cc1c2oc3c(C)c(OCC4CN4)cc(C(=O)N[C@@H]4C(=O)N[C@H](C(C)C)C(=O)N5CCC[C@H]5C(=O)N(C)CC(=O)N(C)[C@@H](C(C)C)C(=O)O[C@@H]4C)c3nc-2c(C(=O)N[C@@H]2C(=O)N[C@H](C(C)C)C(=O)N3CCC[C@H]3C(=O)N(C)CC(=O)N(C)[C@@H](C(C)C)C(=O)O[C@@H]2C)c(N)c1=O (some centres not stated) | 0.076 (≈ 0.0573 µM) | 0.11 (≈ 0.0829 µM) | 2.8
Cc1c2oc3c(C)ccc(C(=O)N[C@@H]4C(=O)N[C@H](C(C)C)C(=O)N5CCC[C@H]5C(=O)N(C)CC(=O)N(C)[C@@H](C(C)C)C(=O)O[C@@H]4C)c3nc-2c(C(=O)N[C@@H]2C(=O)N[C@H](C(C)C)C(=O)N3CCC[C@H]3C(=O)N(C)CC(=O)N(C)[C@@H](C(C)C)C(=O)O[C@@H]2C)c(N)c1=O [DACTINOMYCIN] (I: T[dV]P[Sar][NMeV] / II: T[dV]P[Sar][NMeV]; ester I:1-I:C, II:1-II:C; linker I:N-II:N via Actinocin(9to1)) | 0.013 (≈ 0.0104 µM) | 0.0033 (≈ 0.00263 µM) | 8
Cc1c2oc3c(C)c(OCC(C)N)cc(C(=O)N[C@@H]4C(=O)N[C@H](C(C)C)C(=O)N5CCC[C@H]5C(=O)N(C)CC(=O)N(C)[C@@H](C(C)C)C(=O)O[C@@H]4C)c3nc-2c(C(=O)N[C@@H]2C(=O)N[C@H](C(C)C)C(=O)N3CCC[C@H]3C(=O)N(C)CC(=O)N(C)[C@@H](C(C)C)C(=O)O[C@@H]2C)c(N)c1=O (some centres not stated) | 0.06 (≈ 0.0452 µM) | 0.055 (≈ 0.0414 µM) | 4.8
Cc1c2oc3c(C)c(OCCNCCO)cc(C(=O)N[C@@H]4C(=O)N[C@H](C(C)C)C(=O)N5CCC[C@H]5C(=O)N(C)CC(=O)N(C)[C@@H](C(C)C)C(=O)O[C@@H]4C)c3nc-2c(C(=O)N[C@@H]2C(=O)N[C@H](C(C)C)C(=O)N3CCC[C@H]3C(=O)N(C)CC(=O)N(C)[C@@H](C(C)C)C(=O)O[C@@H]2C)c(N)c1=O | 0.5 (≈ 0.368 µM) |  | 1.9
Cc1c2oc3c(C)c(OCC4CC4)cc(C(=O)N[C@@H]4C(=O)N[C@H](C(C)C)C(=O)N5CCC[C@H]5C(=O)N(C)CC(=O)N(C)[C@@H](C(C)C)C(=O)O[C@@H]4C)c3nc-2c(C(=O)N[C@@H]2C(=O)N[C@H](C(C)C)C(=O)N3CCC[C@H]3C(=O)N(C)CC(=O)N(C)[C@@H](C(C)C)C(=O)O[C@@H]2C)c(N)c1=O | 0.055 (≈ 0.0415 µM) | 0.038 (≈ 0.0287 µM) | -0.6
Cc1c2oc3c(C)c(OCCN4CC4)cc(C(=O)N[C@@H]4C(=O)N[C@H](C(C)C)C(=O)N5CCC[C@H]5C(=O)N(C)CC(=O)N(C)[C@@H](C(C)C)C(=O)O[C@@H]4C)c3nc-2c(C(=O)N[C@@H]2C(=O)N[C@H](C(C)C)C(=O)N3CCC[C@H]3C(=O)N(C)CC(=O)N(C)[C@@H](C(C)C)C(=O)O[C@@H]2C)c(N)c1=O | 0.3 (≈ 0.224 µM) | 0.14 (≈ 0.104 µM) | 1.8
